In ChEMBL document CHEMBL1147088, “Small molecule obatoclax (GX15-070) antagonizes MCL-1 and overcomes MCL-1-mediated resistance to apoptosis” (Proc Natl Acad Sci U S A, 2007):
Active and inactive are the calls of the source. No cut-off for these calls is given here.

Key:
[1] = target: Apoptosis regulator Bcl-2 (Homo sapiens, UniProt P10415); assay: Binding affinity to BCL2
Saccharomyces cerevisiae [2] = assay: Growth inhibition of Saccharomyces cerevisiae W301; assay type: functional, organism-based
Procedure, shortened: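 W301 yeast transformed with BCL-family/BAX/BAK or control vectors, then grown in synthetic complete medium with 2% raffinose and 2% galactose. Seeded at 0.01 OD units and shaken 48 h at 30°C. Compound or vehicle was added to growth medium with final DMSO 0.67%. Cell density was the read-out, and IC50 values were recorded.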

Eu-Myc [3] = assay: Induction of apoptosis in mouse Eu-Myc cells overexpressing A1 assessed as inhibition of cell survivability at 1 uM; assay type: functional, cell-based
Mus musculus [4] = assay: Toxicity in CB17 SCID mouse bearing human PC3 cells xenografts assessed as survivability at 2 mg/kg, ip administered once in 3 days for 5 times after 14 days; assay type: organism-based, PC-3; parameters: dose 2 mg/kg, route intraperitoneal; conditions: in vivo, 336 h
Procedure, shortened: (§1)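 Tumor-bearing mice as in the xenograft study (BALB/c with 4T1; CB17 SCID with C33A, PC3, SW480), 8 per cohort, dosed i.p. once every 3 days ×5. Body weight measured three times weekly; animal deaths and weight change recorded 14 days after first injection.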

Bcl-2-like protein 2 = target: T1, Bcl-2-like protein 2 (Homo sapiens, UniProt Q92843); assay: Inhibition of BH3 peptide binding to human recombinant BCL-w by fluorescence polarization assay
T1 sequence (Q92843 whole entry): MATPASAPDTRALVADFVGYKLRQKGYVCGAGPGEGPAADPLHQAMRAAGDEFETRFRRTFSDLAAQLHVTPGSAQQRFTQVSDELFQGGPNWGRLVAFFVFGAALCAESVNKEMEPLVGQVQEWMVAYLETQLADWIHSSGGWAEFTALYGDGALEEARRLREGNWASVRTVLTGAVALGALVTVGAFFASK

SK-MEL-5 [5] = assay: Reduction in MCL1-BAK interaction in mitochondria of human SKMel5 cells at 1 uM after 5 hrs by immunoprecipitation; assay type: functional, cell-based
Mus musculus [6] = assay: Toxicity in CB17 SCID mouse bearing human PC3 cells xenografts assessed as weight change at 2 mg/kg, ip administered once in 3 days for 5 times after 14 days; assay type: organism-based, PC-3; parameters: dose 2 mg/kg, route intraperitoneal; conditions: in vivo, 336 h; procedure, shortened: as §1
E1A/p53DN [7] = assay: Increase in inhibition of MCL1 -/- in mouse Bim transformed E1A/p53DN cells; assay type: functional, cell-based
Bcl-2-related protein A1 = target: T2, Bcl-2-related protein A1 (Homo sapiens, UniProt Q16548); assay: Inhibition of BH3 peptide binding to human recombinant A1 by fluorescence polarization assay
T2 sequence (Q16548 whole entry): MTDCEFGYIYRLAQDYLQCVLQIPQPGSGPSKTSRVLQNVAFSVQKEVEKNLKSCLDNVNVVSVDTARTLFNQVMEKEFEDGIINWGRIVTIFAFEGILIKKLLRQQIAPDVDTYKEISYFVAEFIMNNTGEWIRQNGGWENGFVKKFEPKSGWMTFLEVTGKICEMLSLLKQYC

Saccharomyces cerevisiae [8] = assay: Antagonism of BCL pathway-mediated inhibition of Saccharomyces cerevisiae W301 in absence of BAX/BAK; assay type: functional, organism-based
Procedure, shortened: (§2)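 W301 yeast transformed with the indicated vectors; cultures in synthetic complete medium with 2% raffinose and 2% galactose, seeded at 0.01 OD units, compound or vehicle added (0.67% DMSO final). Cell density read after 48 h shaking at 30°C.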

Mus musculus [9] = assay: Toxicity in CB17 SCID mouse bearing human C33A cells xenografts assessed as weight change at 2 mg/kg, ip administered once in 3 days for 5 times after 14 days; assay type: organism-based, C-33-A; parameters: dose 2 mg/kg, route intraperitoneal; conditions: in vivo, 336 h; procedure, shortened: as §1
KB [10] = assay: Reversal of MCL1 mediated resistance to ABT-737 in BCL2 overexpressing human KB cells assessed as cell death; assay type: functional, cell-based
SK-MEL-5 [11] = assay: Inhibition of MCL1-BAK interaction in mitochondria of human SKMel5 cells at 10 nM; assay type: functional, cell-based
B16-F1 = assay: Reversal of MCL1 mediated resistance to bortezomib in mouse B16-F1 cells assessed as cell death; assay type: functional, cell-based
Mus musculus [12] = assay: Toxicity in CB17 SCID mouse bearing human SW480 cells xenografts assessed as survivability at 2 mg/kg, ip administered once in 3 days for 5 times after 14 days; assay type: organism-based; parameters: dose 2 mg/kg, route intraperitoneal; conditions: in vivo, 336 h; procedure, shortened: as §1
Eu-Myc [13] = assay: Induction of apoptosis in mouse Eu-Myc cells overexpressing BCL2 assessed as inhibition of colony formation at 1 uM; assay type: functional, cell-based
Eu-Myc [14] = assay: Induction of apoptosis in mouse Eu-Myc cells overexpressing BCL2 assessed as inhibition of cell survivability at 1 uM; assay type: functional, cell-based
Saccharomyces cerevisiae [15] = assay: Antagonism of BAX/BAK dependent BCL pathway-mediated inhibition of Saccharomyces cerevisiae W301; assay type: functional, organism-based; procedure, shortened: as §2
Bcl-2-like protein 10 = target: T3, Bcl-2-like protein 10 (Homo sapiens, UniProt Q9HD36); assay: Inhibition of BH3 peptide binding to human recombinant BCL-b by fluorescence polarization assay
T3 sequence (Q9HD36 whole entry): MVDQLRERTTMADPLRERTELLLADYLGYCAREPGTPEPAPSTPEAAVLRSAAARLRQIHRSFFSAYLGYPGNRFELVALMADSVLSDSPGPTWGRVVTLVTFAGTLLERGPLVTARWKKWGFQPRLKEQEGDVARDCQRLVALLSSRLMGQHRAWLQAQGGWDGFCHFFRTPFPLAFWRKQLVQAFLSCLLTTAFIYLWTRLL

Eu-Myc [16] = assay: Induction of apoptosis in mouse Eu-Myc cells overexpressing A1 assessed as inhibition of colony formation at 1 uM; assay type: functional, cell-based
Epithelial cell = assay: […] in Bax and Bak double knock out E1A/p53DN-transformed mouse kidney epithelial cells assessed as caspase-3 activation at 2.0 uM; assay type: functional, cell-based
KB [17] = assay: Release of cytochrome c in mitochondria of human KB cells at 2 uM; assay type: functional, cell-based
Procedure, shortened: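 Mitochondria isolated from KB cells were incubated 30 min at 37°C with DMSO or compound, then reisolated. Mitochondrial pellet and post-mitochondrial supernatant were analysed by SDS/PAGE and cytochrome c immunoblot, with actin and a control protein as loading controls.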

[18] = target: Induced myeloid leukemia cell differentiation protein Mcl-1 (Homo sapiens, UniProt Q07820); assay: Inhibition of BH3 peptide binding to human recombinant MCL1 by fluorescence polarization assay
4T1 = assay: Antitumor activity in BALB/c mouse bearing mouse 4T1 cells xenografts at 2 mg/kg, ip administered once in 3 days for 5 times after 14 days; assay type: functional; conditions: route intraperitoneal
Procedure, shortened: (§3)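 Female mice, 6–8 weeks (BALB/c for 4T1; CB17 SCID for C33A, PC3, SW480), given s.c. flank cells in PBS. Dosing i.p. once every 3 days ×5, starting day 7 (SW480), 14 (C33A) or 8 (PC3, 4T1). Tumor size measured thrice weekly, volume = length × width²/2, 8 animals/cohort; T/C (mean tumor size change treated ÷ control) at 14 days after first dose.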

Mus musculus [19] = assay: Toxicity in BALB/c mouse bearing mouse 4T1 cells xenografts assessed as survivability at 2 mg/kg, ip administered once in 3 days for 5 times after 14 days; assay type: organism-based; parameters: dose 2 mg/kg, route intraperitoneal; conditions: in vivo, 336 h; procedure, shortened: as §1
SW480 = assay: Antitumor activity in CB17 SCID mouse bearing human SW480 cells xenografts at 2 mg/kg, ip administered once in 3 days for 5 times after 14 days; assay type: functional; conditions: route intraperitoneal; procedure, shortened: as §3
Mus musculus [20] = assay: Toxicity in CB17 SCID mouse bearing human C33A cells xenografts assessed as survivability at 2 mg/kg, ip administered once in 3 days for 5 times after 14 days; assay type: organism-based, C-33-A; parameters: dose 2 mg/kg, route intraperitoneal; conditions: in vivo, 336 h; procedure, shortened: as §1
E1A/p53DN [21] = assay: Increase in inhibition of MCL1 +/+ in mouse Bim transformed E1A/p53DN cells; assay type: functional, cell-based
C-33-A = assay: Antitumor activity in CB17 SCID mouse bearing human C33A cells xenografts at 2 mg/kg, ip administered once in 3 days for 5 times after 14 days; assay type: functional; conditions: route intraperitoneal; procedure, shortened: as §3
SK-MEL-5 [22] = assay: Disruption of BCL2-BIM interaction in mitochondria of human SKMel5 cells 5 hrs by immunoprecipitation; assay type: functional, cell-based
Mus musculus [23] = assay: Toxicity in BALB/c mouse bearing mouse 4T1 cells xenografts assessed as weight change at 2 mg/kg, ip administered once in 3 days for 5 times after 14 days; assay type: organism-based; parameters: dose 2 mg/kg, route intraperitoneal; conditions: in vivo, 336 h; procedure, shortened: as §1
Eu-Myc [24] = assay: Induction of apoptosis in mouse Eu-Myc cells overexpressing MCL1 assessed as inhibition of cell survivability at 1 uM; assay type: functional, cell-based
PC-3 = assay: Antitumor activity in CB17 SCID mouse bearing human PC3 cells xenografts at 2 mg/kg, ip administered once in 3 days for 5 times after 14 days; assay type: functional; conditions: route intraperitoneal; procedure, shortened: as §3
Eu-Myc [25] = assay: Induction of apoptosis in mouse Eu-Myc cells overexpressing MCL1 assessed as inhibition of colony formation at 1 uM; assay type: functional, cell-based
Mus musculus [26] = assay: Toxicity in CB17 SCID mouse bearing human SW480 cells xenografts assessed as weight change at 2 mg/kg, ip administered once in 3 days for 5 times after 14 days; assay type: organism-based; parameters: dose 2 mg/kg, route intraperitoneal; conditions: in vivo, 336 h; procedure, shortened: as §1

Apoptosis regulator Bcl-2, sequence (P10415 whole entry): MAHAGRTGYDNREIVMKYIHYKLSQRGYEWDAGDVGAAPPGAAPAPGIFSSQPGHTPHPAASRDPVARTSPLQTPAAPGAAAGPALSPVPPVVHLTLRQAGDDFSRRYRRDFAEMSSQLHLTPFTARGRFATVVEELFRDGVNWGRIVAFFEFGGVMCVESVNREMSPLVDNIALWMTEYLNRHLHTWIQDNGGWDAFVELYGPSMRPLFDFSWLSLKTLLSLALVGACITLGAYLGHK
Induced myeloid leukemia cell differentiation protein Mcl-1, sequence (Q07820 whole entry): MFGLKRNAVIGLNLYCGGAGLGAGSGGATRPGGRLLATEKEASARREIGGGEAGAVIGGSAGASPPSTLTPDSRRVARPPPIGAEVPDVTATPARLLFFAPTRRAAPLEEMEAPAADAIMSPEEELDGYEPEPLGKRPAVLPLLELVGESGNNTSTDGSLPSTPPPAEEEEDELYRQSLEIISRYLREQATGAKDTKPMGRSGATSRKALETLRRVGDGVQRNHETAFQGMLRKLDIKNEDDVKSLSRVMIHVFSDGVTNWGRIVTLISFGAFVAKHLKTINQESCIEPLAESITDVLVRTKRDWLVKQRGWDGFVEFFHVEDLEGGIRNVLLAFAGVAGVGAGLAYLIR

Oc1cc(O)c2c(c1)O[C@H](c1ccc(O)c(O)c1)[C@H](O)C2 [CATECHIN]
Ki [1]: > 100000 nM

COc1cccc2c1C(=O)c1c(O)c3c(c(O)c1C2=O)C[C@@](O)(C(=O)CO)C[C@@H]3O[C@H]1C[C@H](N)[C@H](O)[C@H](C)O1 [DOXORUBICIN]
IC50 (Saccharomyces cerevisiae [2]): 10000 nM

O=C(O[C@@H]1Cc2c(O)cc(O)cc2O[C@@H]1c1ccc(O)c(O)c1)c1cc(O)c(O)c(O)c1 [EPICATECHIN GALLATE]
Ki [1]: 229 nM

Oc1cc(O)c2c(c1)O[C@H](c1cc(O)c(O)c(O)c1)[C@H](O)C2 [EPIGALLOCATECHIN]
Ki [1]: > 100000 nM

O=C(O[C@@H]1Cc2c(O)cc(O)cc2O[C@@H]1c1cc(O)c(O)c(O)c1)c1cc(O)c(O)c(O)c1 [EPIGALOCATECHIN GALLATE]
Ki [1]: 234 nM

COC1=CC(c2cc3ccccc3[nH]2)=N/C1=C\c1[nH]c(C)cc1C [OBATOCLAX]
Activity (Eu-Myc [3]): Active
Activity (Mus musculus [4]): Non-toxic
Ki (Bcl-2-like protein 2): 1000 nM
Activity (SK-MEL-5 [5]): Active
Activity (Mus musculus [6]): 10%
Activity (E1A/p53DN [7]): Active
Ki (Bcl-2-related protein A1): 1000 nM
Activity (Saccharomyces cerevisiae [8]): inactive
Activity (Mus musculus [9]): 7%
Activity (KB [10]): Active
Activity (SK-MEL-5 [11]): Active
Activity (B16-F1): Active
Activity (Mus musculus [12]): Non-toxic
Activity (Eu-Myc [13]): Active
Activity (Eu-Myc [14]): Active
Activity (Saccharomyces cerevisiae [15]): Active
Ki (Bcl-2-like protein 10): 1000 nM
Activity (Eu-Myc [16]): Active
Activity (Epithelial cell): Active
Activity (KB [17]): inactive
Ki [18]: 1000 nM
Activity (4T1): 42%
Activity (Mus musculus [19]): Non-toxic
Activity (SW480): 35%
Activity (Mus musculus [20]): Non-toxic
Activity (E1A/p53DN [21]): Active
Activity (C-33-A): 11%
Activity (SK-MEL-5 [22]): Active
Activity (Mus musculus [23]): 1%
Activity (Eu-Myc [24]): Active
Activity (PC-3): 28%
Activity (Eu-Myc [25]): Active
Activity (Mus musculus [26]): 3%

O=c1c(O)cc([C@H]2Oc3cc(O)cc(O)c3C[C@H]2O)cc2c([C@H]3Oc4cc(O)cc(O)c4C[C@H]3O)cc(O)c(O)c12 [THEAFLAVIN]
Ki [1]: 692 nM
